Hits are enriched below; roughly 1.4% of the tested compounds scored in any of these assays.
Efflux pump mplx: blocks antifungal efflux pumps in multiplex yeast assay; AID 485275; inhibition, % at 10 µM; 330,000 compounds, 0.44% hits; S. cerevisiae Candida pump triplex, Nile Red efflux;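 active = plate passing quality check with inhibition over a set limit, or well fluorescence over plate mean plus 4 SD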;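 also: Nile Red retained in pooled yeast measured as flow cytometry median fluorescence; 0% = buffer negative control and 100% = Enniatin B positive control; higher means more Nile Red kept so more efflux inhibition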
Tb MetRS inh: blocks T. brucei methionyl-tRNA synthetase activity | purified T. brucei MetRS, ATP depletion, Kinase-Glo luminescence | inhibition, % at 11.9 µM | 360,000 compounds, 0.4% hits;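 active = inhibition above a per-plate cutoff of the control wells' mean inhibition plus 3 SD, cut at about 5.5% in these data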;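 also: 0% = DMSO wells median and 100% = median of wells with control inhibitor compound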
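Material – parasite MetRS enzyme · Medium – HEPES-MgCl2-KCl buffer plus DTT, spermine, BSA, pyrophosphatase · Reagent – ATP, methionine and E. coli bulk tRNA substrates · Times – 15 min enzyme-compound preincubation, 2 h reaction, 10 min detection, 25 °C · Measured by – luminescence of leftover ATP · Evaluation – percent inhibition relative to median high and low control wells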
CR mimetic SO: caloric restriction mimetics inhibiting age-related superoxide in yeast; superoxide response (% of plate mean), % at 10 µM; AID 2690; S. cerevisiae aged cells, superoxide DHE fluorescence; stronger effect = lower value; 330,000 compounds, 0.18% hits;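 active = superoxide response under a set limit, about three screen SD below normal, cut at about 65% in these data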;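 also: yeast aged for seven days with compound at 30 °C before DHE staining; 100% = average MFI of all compound-treated wells on the plate with controls excluded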
HDAC3 inh: blocks human histone deacetylase 3; 320,000 compounds, 0.15% hits; recombinant HDAC3, fluorogenic peptide/trypsin coupled, fluorescence; inhibition, % at 8.3 µM; O15379; in the data active = inhibition above about 26%, passing the limit was not always enough
IDE act: IDE (human) activation, cell-based. P14735. HEK cells, FAbeta-B cleavage, fluorescence polarization; 0% vehicle, 100% cell-free pure enzyme wells. activation, % at 5.96 µM. 340,000 compounds, 0.073% hits. AID 493087;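 active = activation above the mean of all tested compounds plus 3 SD, set per screening campaign, cut at about 17% in these data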
Target sequence (P14735 whole entry, looked up): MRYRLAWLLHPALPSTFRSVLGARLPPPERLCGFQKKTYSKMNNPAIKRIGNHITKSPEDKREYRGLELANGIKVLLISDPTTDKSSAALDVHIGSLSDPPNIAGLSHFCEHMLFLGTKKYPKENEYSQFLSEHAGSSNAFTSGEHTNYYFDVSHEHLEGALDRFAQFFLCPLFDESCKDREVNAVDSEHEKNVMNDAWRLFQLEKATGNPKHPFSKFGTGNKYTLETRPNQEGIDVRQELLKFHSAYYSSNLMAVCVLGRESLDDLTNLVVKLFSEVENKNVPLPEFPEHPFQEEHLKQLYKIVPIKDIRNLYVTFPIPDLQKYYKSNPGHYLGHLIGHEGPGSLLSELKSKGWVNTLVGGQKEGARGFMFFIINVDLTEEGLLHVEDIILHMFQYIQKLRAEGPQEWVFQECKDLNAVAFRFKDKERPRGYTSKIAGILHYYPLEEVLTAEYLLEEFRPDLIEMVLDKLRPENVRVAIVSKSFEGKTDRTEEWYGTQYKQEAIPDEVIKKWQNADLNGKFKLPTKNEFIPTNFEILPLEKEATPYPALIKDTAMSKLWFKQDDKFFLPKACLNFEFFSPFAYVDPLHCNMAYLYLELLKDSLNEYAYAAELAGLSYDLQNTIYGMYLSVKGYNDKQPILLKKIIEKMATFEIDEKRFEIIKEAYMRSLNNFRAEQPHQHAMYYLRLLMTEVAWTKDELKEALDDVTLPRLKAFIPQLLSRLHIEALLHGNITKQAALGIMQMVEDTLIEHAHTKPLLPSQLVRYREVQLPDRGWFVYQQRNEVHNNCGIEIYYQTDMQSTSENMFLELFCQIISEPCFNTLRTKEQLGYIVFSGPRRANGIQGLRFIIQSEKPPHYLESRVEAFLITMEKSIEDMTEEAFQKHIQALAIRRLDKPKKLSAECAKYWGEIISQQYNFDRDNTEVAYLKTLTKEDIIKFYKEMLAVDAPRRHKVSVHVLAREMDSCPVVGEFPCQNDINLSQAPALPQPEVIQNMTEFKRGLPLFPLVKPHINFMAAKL
IDE inh: inhibits human insulin-degrading enzyme in HEK cells; FAbetaB cleavage, fluorescence polarization; inhibition, % at 5.59 µM; P14735; 320,000 compounds, 0.41% hits; AID 434962;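 active = percent inhibition above the average of all tested compounds plus 3 SD, set per screening campaign, cut at about 16% in these data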;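 also: IDE supplied by intact live HEK cells; FP after avidin binding of uncleaved biotin substrate so inhibition keeps polarization high; 0% = DMSO wells and 100% = 60 µM reference IDE inhibitor Ii1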
Yeast cmpd fluor: counter-screen for efflux pump inhibitors: compound fluorescence; AID 588517; S. cerevisiae AD/pABC3, flow cytometry; fluorescence ratio to DMSO, % at 10 µM; shares compounds with Efflux pump mplx; 1,700 compounds, 4% hits;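 active = fluorescence ratio to DMSO above its plate's cutoff, the plate mean ratio plus 5 SD, cut at about 210% in these data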;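 also: unstained yeast with no Nile Red so the signal is compound autofluorescence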
CaMdr1 efflux inh: blocks the Candida albicans Mdr1 efflux pump in yeast; shares compounds with Efflux pump mplx; S. cerevisiae AD/CaMDR1, Nile Red efflux, flow cytometry; inhibition, % at 10 µM; 1,700 compounds, 1% hits; AID 588518; in the data active = inhibition above about 26%;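 also: 0% = DMSO vehicle and 100% = reference inhibitor; higher means more Nile Red retained so more efflux inhibition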
CaCdr2 efflux inh: inhibitors of Candida albicans Cdr2 efflux pump; 1,700 compounds, 4% hits; Nile Red retention ratio vs DMSO, % at 10 µM; S. cerevisiae AD/CaCDR2, Nile Red retention, flow cytometry; shares compounds with Efflux pump mplx; in the data active = Nile Red retention ratio vs DMSO above about 190%;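 also: higher ratio means more blocking of Cdr2 efflux of the dye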
CaCdr1 efflux inh: inhibitors of Candida albicans Cdr1 efflux pump; shares compounds with Efflux pump mplx; S. cerevisiae AD/CaCDR1, Nile Red efflux, flow cytometry; inhibition, % at 10 µM; 1,700 compounds, 1% hits; AID 588522;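 active = inhibition above the screen-wide mean plus twice its standard deviation, cut at about 32% in these data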
An asterisk follows results filed as active; / = not tested or not shown.

SMILES	Efflux pump mplx	Tb MetRS inh	CR mimetic SO	HDAC3 inh	IDE act	IDE inh	Yeast cmpd fluor	CaMdr1 efflux inh	CaCdr2 efflux inh	CaCdr1 efflux inh
COc1ccc(CNC(=O)CC[C@H]2O[C@@H](n3cc(C)c(=O)[nH]c3=O)C[C@@H]2O)cc1	/	-0.2	/	/	/	/	/	/	/	/
O=C(O)/C=C/c1cn(-c2ccccc2)nc1-c1ccc(-c2ccc([N+](=O)[O-])cc2)o1	0.9*	0.0	108.8	3.2	2.7	-1.2	128.8	0.2	120.5	0.2
CC(=O)Nc1nc2ccccc2n1CCOc1ccccc1	0.1	1.6	91.5	6.2	3.8	0.1	/	/	/	/
COc1cc(-c2nnc(SCC(=O)c3ccccc3)o2)cc(OC)c1OC	0.1	-1.7	113.3	10.9	0.1	3.0	/	/	/	/
COc1ccccc1NC(=O)N1CCC(C(=O)c2ccc(F)cc2)CC1	7.5*	-0.6	95.2	-6.5	-3.3	0.1	103.1	0.3	100.7	0.1
O=C(Nc1ccc(S(=O)(=O)N2CCCCC2)cc1)C1CC(=O)N(Cc2ccccc2)C1 (stereo unspecified)	-0.1	-0.3	95.5	2.3	-0.9	9.4	/	/	/	/
O=c1cc(O)c2c(=O)n(Cc3ccccc3)c3ccccc3c2o1	-0.1	-1.2	70.4	-1.1	-2.1	9.5	/	/	/	/
Cn1/c(=N/NC(=O)c2ccccc2F)sc2ccccc21	-0.1	-1.6	107.2	-6.4	5.5	5.1	/	/	/	/
COc1ccc(Nc2nc(N)c(C(=O)c3ccc(F)cc3)s2)cc1	12.3*	-0.4	106.9	7.9	-6.5	5.2	97.8	0.0	96.0	0.0
O=C(COc1ccccc1Cl)c1ccc[nH]1	0.7*	-0.6	111.5	11.0	2.9	5.2	96.2	0.0	109.4	0.4
NC1=NC[C@H](Cc2ccc(O)cc2)N1CC1CCCCC1	-0.1	-0.4	93.5	-8.5	5.4	1.9	101.4	0.1	95.6	-0.1
CC(SCc1ccccc1)C(=O)N/N=C/c1ccc(OCC(=O)NCc2ccco2)cc1 (stereo unspecified)	13.8*	0.1	108.7	-1.0	3.0	-2.9	117.5	-0.2	93.5	0.5
CCOc1ccc(NC(=O)CSc2ncn[nH]2)c([N+](=O)[O-])c1	18.0*	0.8	125.4	-4.2	4.9	-3.0	98.2	-0.5	85.2	-0.1
CCOC(=O)c1c(C)[nH]c(C)c1S(=O)(=O)NCc1ccccc1C	0.4*	0.0	107.1	9.0	-0.3	-2.4	105.0	-0.1	105.7	0.1
C=CCn1c(SCC(=O)Nc2cc(OC)c(NC(=O)c3ccco3)cc2OC)nnc1-c1ccncc1	0.0	-0.4	91.7	2.4	1.1	-5.1	/	/	/	/
Cc1onc(-c2ccccc2Cl)c1C(=O)OCC(=O)N1CCCCC1	0.3	-0.4	102.8	-9.9	2.9	-4.5	/	/	/	/
COC(=O)c1c(NC(=O)c2ccco2)sc2c1CCN(C(C)=O)C2	1.1*	-0.7	97.2	-5.1	5.7	-1.9	96.6	0.0	106.0	-0.1
Cc1ccc(Oc2ccccc2NC(=O)C2=COCCO2)cc1	0.0	-0.5	100.5	3.6	4.7	0.6	/	/	/	/
COc1ccc2cc(C(C)C(=O)Nc3cccc(S(=O)(=O)N(C)C)c3)ccc2c1 (stereo unspecified)	3.2*	-0.2	101.9	1.8	0.6	1.6	100.0	-0.2	94.0	-0.1
c1ccc(CN(Cc2ccco2)C(c2ccncc2)c2nnnn2C2CCCC2)cc1 (stereo unspecified)	0.6*	-0.6	89.0	8.9	0.0	2.7	108.3	-0.4	101.5	-0.1
O=C(c1ccc(Br)o1)N1CCN(c2ccc3nnc(-c4ccc(F)cc4)n3n2)CC1	0.3	0.0	98.7	0.1	2.7	3.6	/	/	/	/
C/C(=N\NC(=O)CCCNc1ccccc1)c1ccncc1	1.1*	-0.9	91.9	-0.7	4.8	3.0	96.6	-0.1	106.3	-0.1
Cc1ccc(CN(Cc2cccnc2)C(=O)CN2C(=O)COc3ccccc32)o1	5.9*	-0.6	96.4	-0.9	1.8	3.4	111.1	0.1	97.7	-0.1
CC(C)NC(=O)C1(C)CSCC(=O)N1CCCn1ccnc1 (stereo unspecified)	/	-0.4	/	/	/	/	/	/	/	/
O=C1C(Cc2ccccc2)Nc2ncnc(N3CCN(c4ccccc4)CC3)c2N1Cc1ccccc1 (stereo unspecified)	0.3	-0.3	89.8	4.4	4.9	-2.2	104.6	-0.1	87.3	-0.1
SMILES	Efflux pump mplx	Tb MetRS inh	CR mimetic SO	HDAC3 inh	IDE act	IDE inh	Yeast cmpd fluor	CaMdr1 efflux inh	CaCdr2 efflux inh	CaCdr1 efflux inh
CCOc1ccccc1NC(=O)N1CCC(C(=O)c2ccc(F)cc2)CC1	-0.1	0.0	104.7	2.5	-2.6	-1.4	/	/	/	/
Cc1ccc(NC(=O)C[n+]2cc(-c3ccccc3)n3c2CCC3)c(C)c1	-0.2	-0.3	102.1	-6.6	3.7	2.5	88.7	0.0	86.9	0.1
O=C(COC(=O)c1ccc2c(c1)OCCO2)Nc1cccc(S(=O)(=O)N2CCOCC2)c1	0.5*	0.2	98.4	-4.5	0.8	10.1	104.0	-0.1	105.1	-0.1
COc1ccc(CCNC(=O)C2=CCN(S(=O)(=O)c3ccc(F)cc3)CC2)cc1OC	0.4*	-0.9	98.0	-1.0	3.7	1.0	116.8	-0.3	108.3	0.1
C[C@H](O)[C@@H]1C(=O)N2CCc3c([nH]c4ccccc34)[C@@H]2C[C@@H]1N(C)C(=O)Nc1ccccc1	/	2.4	/	/	/	/	/	/	/	/
CCOC(=O)c1ccc(CSc2nnc(N)s2)cc1	1.8*	-0.8	95.7	2.3	1.6	5.1	103.4	-0.5	112.4	0.0
CC1CN(S(=O)(=O)c2ccc(C(=O)Nc3nccs3)cc2)CC(C)O1 (stereo unspecified)	0.1	-1.3	164.5	-2.3	5.1	3.3	/	/	/	/
Cc1cc(C(=O)NC2CC(C)(C)Cc3c2cnn3-c2cccc(F)c2)n(C)n1 (stereo unspecified)	-0.1	-0.5	88.7	6.7	-0.9	-0.9	105.6	0.1	122.6	0.0
CC(c1nccs1)N(C)C(=O)CCc1nnc(CCc2ccccc2)o1 (stereo unspecified)	0.3	0.1	100.9	-4.0	-2.5	0.4	/	/	/	/
COc1ccc(CCNC(=O)C(CCC(N)=O)NS(=O)(=O)c2ccc(Cl)cc2)cc1OC (stereo unspecified)	1.8	-1.7	111.3	-2.1	6.2	0.3	/	/	/	/
O=C(c1ccco1)N1CCN(C(=O)c2ccc(-c3ccccc3Cl)o2)CC1	0.0	-0.5	131.6	1.8	-7.4	8.0	/	/	/	/
Cc1nc2ccc(Cl)cc2n1C	/	-0.2	/	/	/	/	/	/	/	/

Bioassay records: PubChem BioAssay, several laboratories
